Test results as given in ChEMBL document CHEMBL1155286, “Second generation of 2H-benzimidazole 1,3-dioxide derivatives as anti-trypanosomatid agents: synthesis, biological evaluation, and mode of action studies” (Eur J Med Chem, 2009).
pIC50: −log10 of the molar value.

test system: Trypanosoma cruzi; assay: Antitrypanosomal activity against Trypanosoma cruzi Tulahuen 2 epimastigotes assessed as inhibition of parasite growth after 5 days; assay type: functional; conditions: not given
Summary of the method: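 Stationary-phase (10-day) Tulahuen 2 epimastigotes inoculated at 1×10^6 cells/mL in BHI-Tryptose + 5% FBS, 28 °C, drug added from DMSO stock (final DMSO ≤0.4%; control 0.4% DMSO). Growth followed as A600; inhibition from day-5 vs day-0 absorbance relative to control. ID50 = concentration reducing absorbance ratio to 50%; three independent experiments.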

For `COc1ccc(CC2(C)[N+]([O-])=c3ccccc3=[N+]2[O-])cc1`, the ID50 was > 50 µM.

same assay, conditions: Trypanosoma cruzi, Tulahuen 2, 120 h; read-out: ID50 (the source's name)

Point of comparison: `CCCCCC1(C)[N+]([O-])=c2ccccc2=[N+]1[O-]`, pIC50 5.27. Against it:
- CC1(Cc2ccc([N+](=O)[O-])cc2)[N+]([O-])=c2ccccc2=[N+]1[O-] — within 0.2 log units, 5.08
- CC1(Cc2ccccc2)[N+]([O-])=c2ccccc2=[N+]1[O-] — lower, < 4.30
- [O-][N+]1=c2ccccc2=[N+]([O-])C12CCCC2 — 0.25 log units lower, 5.02

test system: Trypanosoma cruzi; assay: Antitrypanosomal activity against Trypanosoma cruzi CL Brener epimastigotes assessed as parasitic cytotoxicity at 25 uM after 5 days by MTT assay; assay type: functional; conditions: not given
Summary of the method: (§1)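 Single 25 μM dose for 5 days on exponential-phase epimastigotes in BHI-Tryptose + 5% FBS, 24-well plates; MTT 0.4 mg/mL, 3 h at 37 °C after PBS wash, formazan in DMSO, OD595. PCyt = [[…] (ODd − ODdm)/(ODc − ODcm)] × 100 with medium-only blanks, compound-in-medium blanks and growth controls; three independent experiments.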

Point of comparison: `[O-][N+]1=c2ccccc2=[N+]([O-])C12CCCC2`, Activity 83.7%. Against it:
- CCCCCC1(C)[N+]([O-])=c2ccccc2=[N+]1[O-] — higher, 88.2%
- CC1(Cc2ccccc2)[N+]([O-])=c2ccccc2=[N+]1[O-] — lower, 47%

test system: J774; assay: Cytotoxicity against mouse J774 cells at 100 uM relative to 5-((hydroxyimino)methyl)-2,2-dimethyl-2H-benzo[d]imidazole 1,3-dioxide; assay type: cell-based; conditions: j774, 100 µM

Point of comparison: `COc1ccc(CC2(C)[N+]([O-])=c3ccccc3=[N+]2[O-])cc1`, Activity 0.32%. Against it:
- CCCCCC1(C)[N+]([O-])=c2ccccc2=[N+]1[O-] — lower, 0.01%
- CC1(Cc2ccc([N+](=O)[O-])cc2)[N+]([O-])=c2ccccc2=[N+]1[O-] — higher, 0.47%
- CC1(Cc2ccccc2)[N+]([O-])=c2ccccc2=[N+]1[O-] — higher, 0.46%
- [O-][N+]1=c2ccccc2=[N+]([O-])C12CCCC2 — higher, 0.75%

test system: Trypanosoma cruzi; assay: Antitrypanosomal activity against Trypanosoma cruzi Colombiana assessed as parasitic cytotoxicity at 25 uM after 5 days by MTT assay; assay type: functional; conditions: not given; summary of the method: as §1

Point of comparison: `COc1ccc(CC2(C)[N+]([O-])=c3ccccc3=[N+]2[O-])cc1`, Activity 30.8%. Against it:
- CCCCCC1(C)[N+]([O-])=c2ccccc2=[N+]1[O-] — higher, 77.1%
- CC1(Cc2ccccc2)[N+]([O-])=c2ccccc2=[N+]1[O-] — lower, 18.6%
- [O-][N+]1=c2ccccc2=[N+]([O-])C12CCCC2 — higher, 94.8%

test system: not listed separately; assay: Selective index, ratio of ID50 for mouse J774 cells to ID50 for Leishmania braziliensis LTB300; conditions: not given

With `CCCCCC1(C)[N+]([O-])=c2ccccc2=[N+]1[O-]` the Ratio was <4.7.
In the case of `COc1ccc(CC2(C)[N+]([O-])=c3ccccc3=[N+]2[O-])cc1`, the Ratio was >11.4.
For `[O-][N+]1=c2ccccc2=[N+]([O-])C12CCCC2`, the Ratio was >111.1.

For `CC1(Cc2ccccc2)[N+]([O-])=c2ccccc2=[N+]1[O-]`, the Ratio was 14.6.

test system: Trypanosoma cruzi; assay: Antitrypanosomal activity against Trypanosoma cruzi Y epimastigotes after 5 days by MTT assay; assay type: functional; conditions: 120 h, read-out: ID50
Summary of the method: (§2)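 Epimastigotes (T. cruzi strains, BHI-Tryptose + 5% FBS, 28 °C) or L. braziliensis LTB300 promastigotes (axenic RPMI + 5% FBS, 28 °C) from exponential culture in 24-well plates; compounds from DMSO stock added for 5 days. Washed in PBS, 0.4 mg/mL MTT at 37 °C for 3 h, formazan dissolved in DMSO, OD595 read. Triplicate per concentration, six growth controls; 1.0–50.0 μM dose-response, ID50 = concentration reducing absorbance ratio to 50%; three independent experiments.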

For `[O-][N+]1=c2ccccc2=[N+]([O-])C12CCCC2`, the pIC50 was 5.19.

test system: not listed separately; assay: Selective index, ratio of ID50 for mouse J774 cells to ID50 for Trypanosoma cruzi Tulahuen 2; conditions: not given

Point of comparison: `COc1ccc(CC2(C)[N+]([O-])=c3ccccc3=[N+]2[O-])cc1`, Ratio 8. Against it:
- CCCCCC1(C)[N+]([O-])=c2ccccc2=[N+]1[O-] — higher, 43.1
- CC1(Cc2ccc([N+](=O)[O-])cc2)[N+]([O-])=c2ccccc2=[N+]1[O-] — higher, 14.5

In the case of `CC1(Cc2ccccc2)[N+]([O-])=c2ccccc2=[N+]1[O-]`, the Ratio was <6.
In the case of `[O-][N+]1=c2ccccc2=[N+]([O-])C12CCCC2`, the Ratio was >42.1.

test system: not listed separately; assay: Cytotoxicity against mouse J774 cells; assay type: cell-based; conditions: read-out: ID50 (the source's name)

Point of comparison: `CC1(Cc2ccccc2)[N+]([O-])=c2ccccc2=[N+]1[O-]`, CC50 302 µM. Against it:
- CCCCCC1(C)[N+]([O-])=c2ccccc2=[N+]1[O-] — within 1.5-fold, 233 µM
- COc1ccc(CC2(C)[N+]([O-])=c3ccccc3=[N+]2[O-])cc1 — higher, > 400 µM
- CC1(Cc2ccc([N+](=O)[O-])cc2)[N+]([O-])=c2ccccc2=[N+]1[O-] — 2.5-fold lower, 122 µM
- [O-][N+]1=c2ccccc2=[N+]([O-])C12CCCC2 — higher, > 400 µM

test system: Leishmania braziliensis; assay: Antiparasitic activity against Leishmania braziliensis MHOM/BR/00/LTB300 after 5 days by MTT assay; assay type: functional; conditions: MHOM/BR/00/LTB300, 120 h, read-out: ID50; summary of the method: as §2

Point of comparison: `[O-][N+]1=c2ccccc2=[N+]([O-])C12CCCC2`, pIC50 5.44. Against it:
- CCCCCC1(C)[N+]([O-])=c2ccccc2=[N+]1[O-] — lower, < 4.30
- COc1ccc(CC2(C)[N+]([O-])=c3ccccc3=[N+]2[O-])cc1 — 0.98 log units lower, 4.46
- CC1(Cc2ccccc2)[N+]([O-])=c2ccccc2=[N+]1[O-] — 0.76 log units lower, 4.68
